How the values were obtained:
Type in all cases: functional
Conditions in all cases: read-out: GI
SF-268 = test: Antitumor activity against human SF-268 cells assessed as growth inhibition at 10 uM relative to control
In short: (§1)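 After drug addition, plates were incubated 48 h at 37 °C under 5% CO2. Adherent cells were fixed with cold TCA (10% final, 60 min, 4 °C) and suspension cells with 16% final TCA. Staining used 0.4% SRB in 1% acetic acid, solubilized in 10 mM trizma, read at A515. Percent growth was calculated from time-zero, control and treated absorbances.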

SF-295 = test: Antitumor activity against human SF-295 cells assessed as growth inhibition at 10 uM relative to control; in short: as §1
LOX IMVI = test: Antitumor activity against human LOX IMVI cells assessed as growth inhibition at 10 uM relative to control; in short: as §1
HCT-116 = test: Antitumor activity against human HCT-116 cells assessed as growth inhibition at 10 uM relative to control; in short: as §1
SF-539 = test: Antitumor activity against human SF-539 cells assessed as growth inhibition at 10 uM relative to control; in short: as §1
HCC 2998 = test: Antitumor activity against human HCC 2998 cells assessed as growth inhibition at 10 uM relative to control; in short: as §1
NCI/ADR-RES = test: Antitumor activity against human NCI-ADR-RES cells assessed as growth inhibition at 10 uM relative to control; in short: as §1
T47D = test: Antitumor activity against human T47D cells assessed as growth inhibition at 10 uM relative to control
In short: (§2)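 Drug exposure 48 h at 37 °C, 5% CO2. Adherent cells fixed with cold TCA (10% final), suspension cells with TCA (16% final). Stained with 0.4% SRB in 1% acetic acid, dissolved in 10 mM Tris, A515. Growth relative to time-zero and untreated control.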

HOP-62 = test: Antitumor activity against human HOP-62 cells assessed as growth inhibition at 10 uM relative to control; in short: as §1
M14 = test: Antitumor activity against human M14 cells assessed as growth inhibition at 10 uM relative to control; in short: as §1
HL-60 = test: Antitumor activity against human HL-60 cells assessed as growth inhibition at 10 uM relative to control; in short: as §1
K562 = test: Antitumor activity against human K562 cells assessed as growth inhibition at 10 uM relative to control; in short: as §1
IGROV-1 = test: Antitumor activity against human IGROV-1 cells assessed as growth inhibition at 10 uM relative to control; in short: as §1
CCRF-CEM = test: Antitumor activity against human CCRF-CEM cells assessed as growth inhibition at 10 uM relative to control; in short: as §1
UO-31 = test: Antitumor activity against human UO-31 cells assessed as growth inhibition at 10 uM relative to control; in short: as §2
SW-620 = test: Antitumor activity against human SW-620 cells assessed as growth inhibition at 10 uM relative to control; in short: as §2
SNB-75 = test: Antitumor activity against human SNB-75 cells assessed as growth inhibition at 10 uM relative to control; in short: as §2
Malme-3M = test: Antitumor activity against human Malme-3M cells assessed as growth inhibition at 10 uM relative to control; in short: as §1
PC-3 = test: Antitumor activity against human PC-3 cells assessed as growth inhibition at 10 uM relative to control; in short: as §1
MDA-MB-468 = test: Antitumor activity against human MDA-MB-468 cells assessed as growth inhibition at 10 uM relative to control; in short: as §1
SR = test: Antitumor activity against human SR cells assessed as growth inhibition at 10 uM relative to control; in short: as §2
NCI-H322M = test: Antitumor activity against human NCI-H322M cells assessed as growth inhibition at 10 uM relative to control; in short: as §1
RXF 393 = test: Antitumor activity against human RXF 393 cells assessed as growth inhibition at 10 uM relative to control; in short: as §1
SNB-19 = test: Antitumor activity against human SNB-19 cells assessed as growth inhibition at 10 uM relative to control; in short: as §2
OVCAR-8 = test: Antitumor activity against human OVCAR-8 cells assessed as growth inhibition at 10 uM relative to control; in short: as §1
SK-MEL-5 = test: Antitumor activity against human SK-MEL-5 cells assessed as growth inhibition at 10 uM relative to control; in short: as §2
A498 = test: Antitumor activity against human A498 cells assessed as growth inhibition at 10 uM relative to control; in short: as §1
EKVX = test: Antitumor activity against human EKVX cells assessed as growth inhibition at 10 uM relative to control; in short: as §1
KM12 = test: Antitumor activity against human KM12 cells assessed as growth inhibition at 10 uM relative to control; in short: as §1
MOLT-4 = test: Antitumor activity against human MOLT-4 cells assessed as growth inhibition at 10 uM relative to control; in short: as §1
NCI-H23 = test: Antitumor activity against human NCI-H23 cells assessed as growth inhibition at 10 uM relative to control; in short: as §1
ACHN = test: Antitumor activity against human ACHN cells assessed as growth inhibition at 10 uM relative to control; in short: as §1
HOP-92 = test: Antitumor activity against human HOP-92 cells assessed as growth inhibition at 10 uM relative to control; in short: as §1
MDA-MB-231 = test: Antitumor activity against human MDA-MB-231 cells assessed as growth inhibition at 10 uM relative to control; in short: as §1
MDA-MB-435 = test: Antitumor activity against human MDA-MB-435 cells assessed as growth inhibition at 10 uM relative to control; in short: as §1
NCI-H226 = test: Antitumor activity against human NCI-H226 cells assessed as growth inhibition at 10 uM relative to control; in short: as §1
OVCAR-3 = test: Antitumor activity against human OVCAR-3 cells assessed as growth inhibition at 10 uM relative to control; in short: as §1
RPMI-8226 = test: Antitumor activity against human RPMI-8226 cells assessed as growth inhibition at 10 uM relative to control; in short: as §1
U-251 = test: Antitumor activity against human U-251 cells assessed as growth inhibition at 10 uM relative to control; in short: as §2
Hs-578T = test: Antitumor activity against human Hs-578T cells assessed as growth inhibition at 10 uM relative to control; in short: as §1
DU-145 = test: Antitumor activity against human DU-145 cells assessed as growth inhibition at 10 uM relative to control; in short: as §1
COLO 205 = test: Antitumor activity against human COLO 205 cells assessed as growth inhibition at 10 uM relative to control; in short: as §1
NCI-H522 = test: Antitumor activity against human NCI-H522 cells assessed as growth inhibition at 10 uM relative to control; in short: as §1
SK-MEL-28 = test: Antitumor activity against human SK-MEL-28 cells assessed as growth inhibition at 10 uM relative to control; in short: as §2
786-0 = test: Antitumor activity against human 786-0 cells assessed as growth inhibition at 10 uM relative to control; in short: as §1
BT-549 = test: Antitumor activity against human BT-549 cells assessed as growth inhibition at 10 uM relative to control; in short: as §1

Structure (SMILES): N#Cc1c(-c2ccc(Cl)cc2)nc(N/N=C/c2ccc[nH]2)nc1N1CCOCC1
- inhibition of growth at 10 µM (SF-268): 53.8%
- inhibition of growth at 10 µM (SF-295): 41.6%
- inhibition of growth at 10 µM (LOX IMVI): 12.2%
- inhibition of growth at 10 µM (HCT-116): < 1%
- inhibition of growth at 10 µM (SF-539): 66.6%
- inhibition of growth at 10 µM (HCC 2998): < 1%
- inhibition of growth at 10 µM (NCI/ADR-RES): 15.5%
- inhibition of growth at 10 µM (T47D): 35.1%
- inhibition of growth at 10 µM (HOP-62): 58.4%
- inhibition of growth at 10 µM (M14): < 1%
- inhibition of growth at 10 µM (HL-60): 97.7%
- inhibition of growth at 10 µM (K562): 55.8%
- inhibition of growth at 10 µM (IGROV-1): 32.6%
- inhibition of growth at 10 µM (CCRF-CEM): 79.2%
- inhibition of growth at 10 µM (UO-31): 85.2%
- inhibition of growth at 10 µM (SW-620): 10.8%
- inhibition of growth at 10 µM (SNB-75): < 1%
- inhibition of growth at 10 µM (Malme-3M): < 11.1%
- inhibition of growth at 10 µM (PC-3): 53.4%
- inhibition of growth at 10 µM (MDA-MB-468): 21.8%
- inhibition of growth at 10 µM (SR): 68.8%
- inhibition of growth at 10 µM (NCI-H322M): < 1%
- inhibition of growth at 10 µM (RXF 393): < 1%
- inhibition of growth at 10 µM (SNB-19): 25.8%
- inhibition of growth at 10 µM (OVCAR-8): 14.9%
- inhibition of growth at 10 µM (SK-MEL-5): 14.8%
- inhibition of growth at 10 µM (A498): 68.3%
- inhibition of growth at 10 µM (EKVX): 34%
- inhibition of growth at 10 µM (KM12): 63.5%
- inhibition of growth at 10 µM (MOLT-4): 82.6%
- inhibition of growth at 10 µM (NCI-H23): < 1%
- inhibition of growth at 10 µM (ACHN): 17.5%
- inhibition of growth at 10 µM (HOP-92): 31.1%
- inhibition of growth at 10 µM (MDA-MB-231): 20.3%
- inhibition of growth at 10 µM (MDA-MB-435): < 1%
- inhibition of growth at 10 µM (NCI-H226): 31.1%
- inhibition of growth at 10 µM (OVCAR-3): 54.4%
- inhibition of growth at 10 µM (RPMI-8226): 93.6%
- inhibition of growth at 10 µM (U-251): < 1%
- inhibition of growth at 10 µM (Hs-578T): < 1%
- inhibition of growth at 10 µM (DU-145): 15.8%
- inhibition of growth at 10 µM (COLO 205): 18.4%
- inhibition of growth at 10 µM (NCI-H522): 91.7%
- inhibition of growth at 10 µM (SK-MEL-28): < 1%
- inhibition of growth at 10 µM (786-0): 76.1%
- inhibition of growth at 10 µM (BT-549): 83.1%

Structure (SMILES): COc1cc(/C=N/Nc2nc(-c3ccc(Cl)cc3)c(C#N)c(N3CCOCC3)n2)cc(OC)c1OC
- inhibition of growth at 10 µM (SF-268): 17.6%
- inhibition of growth at 10 µM (SF-295): 13.8%
- inhibition of growth at 10 µM (LOX IMVI): 70%
- inhibition of growth at 10 µM (HCT-116): 55.4%
- inhibition of growth at 10 µM (SF-539): 35.5%
- inhibition of growth at 10 µM (HCC 2998): < 1%
- inhibition of growth at 10 µM (NCI/ADR-RES): 59%
- inhibition of growth at 10 µM (T47D): 51.8%
- inhibition of growth at 10 µM (HOP-62): 10.2%
- inhibition of growth at 10 µM (M14): 48.8%
- inhibition of growth at 10 µM (HL-60): 40.8%
- inhibition of growth at 10 µM (K562): 51.2%
- inhibition of growth at 10 µM (IGROV-1): 39.1%
- inhibition of growth at 10 µM (CCRF-CEM): 58.1%
- inhibition of growth at 10 µM (UO-31): 67%
- inhibition of growth at 10 µM (SW-620): 10.3%
- inhibition of growth at 10 µM (SNB-75): 48.9%
- inhibition of growth at 10 µM (Malme-3M): < 1%
- inhibition of growth at 10 µM (PC-3): 45.7%
- inhibition of growth at 10 µM (MDA-MB-468): 32.1%
- inhibition of growth at 10 µM (SR): 85.6%
- inhibition of growth at 10 µM (NCI-H322M): 16.4%
- inhibition of growth at 10 µM (RXF 393): 30.5%
- inhibition of growth at 10 µM (SNB-19): 14.8%
- inhibition of growth at 10 µM (OVCAR-8): 46.6%
- inhibition of growth at 10 µM (SK-MEL-5): 71%
- inhibition of growth at 10 µM (A498): 33.7%
- inhibition of growth at 10 µM (EKVX): 53.7%
- inhibition of growth at 10 µM (KM12): 31.2%
- inhibition of growth at 10 µM (MOLT-4): 65.9%
- inhibition of growth at 10 µM (NCI-H23): 13.3%
- inhibition of growth at 10 µM (ACHN): 36.7%
- inhibition of growth at 10 µM (HOP-92): 59.1%
- inhibition of growth at 10 µM (MDA-MB-231): 27.8%
- inhibition of growth at 10 µM (MDA-MB-435): 20.1%
- inhibition of growth at 10 µM (NCI-H226): 59.1%
- inhibition of growth at 10 µM (OVCAR-3): 25.9%
- inhibition of growth at 10 µM (RPMI-8226): 74.6%
- inhibition of growth at 10 µM (U-251): 43.6%
- inhibition of growth at 10 µM (Hs-578T): 14.4%
- inhibition of growth at 10 µM (DU-145): 32.2%
- inhibition of growth at 10 µM (COLO 205): 46.6%
- inhibition of growth at 10 µM (NCI-H522): 31.4%
- inhibition of growth at 10 µM (SK-MEL-28): 14.2%
- inhibition of growth at 10 µM (786-0): 28.3%
- inhibition of growth at 10 µM (BT-549): 45.7%
